Compound activity deposited in PubChem by several laboratories.
Only some compounds are listed: those with a hit (about 3% of all), similar ones and a draw of the others.
Measles CPE = protection of cells from measles virus; Measles virus-infected cells, CPE protection, absorbance; protection (pct of control), % at 4 µM; actives 1.5% (n = 140,000); in the data active means protection mostly above about 24%, no sharp cut-off; inactive means mostly below about 26%
SDO1 yeast rescue = sdo1-depleted yeast growth rescue; S. cerevisiae sdo1-depleted JHY4D growth rescue, OD600 30 h; hits give high values; pdr5 snq2 efflux-pump mutant strain; z-score at 10 µM; AID 817; actives 0.21% (n = 140,000);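 active means z-score above 3 at both the 24 hr and the 30 hr optical density reads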;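 further: z-score against mean and SD of all compound wells on the same plate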
sEH activator = increases human soluble epoxide hydrolase activity; activation, % at 2 µM; actives 0.04% (n = 91,000); P34913; purified human sEH enzymatic activity, activator screen; in the data active means activation above about 37%
Target sequence (P34913 whole entry, looked up): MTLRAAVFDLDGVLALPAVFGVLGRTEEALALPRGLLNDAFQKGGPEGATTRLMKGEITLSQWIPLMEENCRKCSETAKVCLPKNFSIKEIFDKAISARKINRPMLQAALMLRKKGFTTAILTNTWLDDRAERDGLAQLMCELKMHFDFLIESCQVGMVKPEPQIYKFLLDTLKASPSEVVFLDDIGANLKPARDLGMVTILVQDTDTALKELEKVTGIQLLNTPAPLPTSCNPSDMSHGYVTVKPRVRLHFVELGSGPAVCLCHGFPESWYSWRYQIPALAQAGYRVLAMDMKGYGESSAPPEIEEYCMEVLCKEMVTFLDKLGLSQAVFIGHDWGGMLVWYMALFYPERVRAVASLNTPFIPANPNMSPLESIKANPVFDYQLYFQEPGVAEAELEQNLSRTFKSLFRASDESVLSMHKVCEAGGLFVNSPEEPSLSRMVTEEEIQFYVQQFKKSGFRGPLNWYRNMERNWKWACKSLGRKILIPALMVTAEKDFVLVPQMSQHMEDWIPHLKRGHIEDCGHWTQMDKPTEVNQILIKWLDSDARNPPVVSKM
Yeast growth inh = chemicals that inhibit yeast BB579 growth in restrictive medium (lifespan-shortening candidates); S. cerevisiae BB579 growth, OD615, 48 h; inhibition, % at 10 µM; actives 0.51% (n = 140,000);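 active means inhibition above a set limit, 3 SD over the mean compound inhibition, cut at about 44% in these data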
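test system = yeast BB579 (DeaD) | buffer or medium = restrictive CSMM-D medium | doses = single compound dose of 10 µM, 0.25% DMSO final | times = 4 h preincubation and 48 h exposure at 30 °C | technique = culture absorbance at 615 nm | benchmarks = amphotericin B 10 µg/mL, positive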
Yeast life ext = extends the lifespan of yeast; S. cerevisiae growth with nicotinamide, OD615; deaD strain in restrictive glucose medium; inhibition of the nicotinamide effect, % at 10 µM; actives 0.68% (n = 130,000);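 active means inhibition above a set limit, placed 3 SD over the median of all compounds, cut at about 26% in these data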;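 further: 0% = nicotinamide-treated wells and 100% = cells grown without nicotinamide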
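assay system = DeaD-strain S. cerevisiae | measured by = absorbance at 615 nm | probe or stimulus = nicotinamide 1.5 mM | buffer or medium = CSMM-D glucose medium, restrictive | times = 48 h at 30 °C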
sEH inhibitor = soluble epoxide hydrolase (human) inhibition; P34913; recombinant human sEH enzymatic activity assay; inhibition, % at 2 µM; actives 0.34% (n = 91,000); in the data active means inhibition above about 80%
* = called active by the depositor; . = no result shown.

SMILES	Measles CPE	SDO1 yeast rescue	sEH activator	Yeast growth inh	Yeast life ext	sEH inhibitor
Nc1c(Cl)ncnc1N/N=C/c1ccccn1	7	-0.07	.	96*	-13	.
COC(=O)C1=C(C)N=C2SCCC(=O)N2C1c1cc(Br)ccc1OC (stereo not drawn)	8	-0.81	.	-15	-1	.
COc1cc(/C=N/NC(=O)c2cccnc2)ccc1OCC(=O)N1CCOCC1	7	0.32	.	-21	-2	.
CCN(CC)C(=O)CSc1nnc([C@H](CCSC)NC(=O)OC(C)(C)C)o1	-1	0.13	2	-24	-9	-1
N#Cc1c(NC(=O)CSc2nnc(-c3ccccc3)o2)sc2c1CCCC2	7	0.03	22	-66	-12	-19
Cc1ccc(NC(=O)CSc2ccccc2NC(=O)c2ccccc2Cl)cc1Cl	16	-1.1	.	-8	2	.
O=C(NNC(=O)C(c1ccccc1)c1ccccc1)c1ccccn1	0	0.65	.	-29	29*	.
COc1ccc(C(=O)NC(=S)NCc2ccc(-c3nc4ccccc4o3)cc2)cc1OC	3	-1.1	7	-20	-26	-10
COC(=O)C(C)Sc1nc2c(cnn2-c2ccc(C)cc2)c(=O)[nH]1 (stereo not drawn)	59*	-1.7	0	-24	-19	-2
C/C=C/CSc1nc2c(c(=O)[nH]c(=O)n2C)n1Cc1ccc(C)cc1	2	-2.3	0	-58	-1	-1
Cc1ccc(/C(O)=C2\C(=O)C(=O)N(c3cc(C)on3)C2c2cccc(Br)c2)cc1 (stereo not drawn)	18	2.1	6	7	27*	-7
CCOC(=O)CNC(=O)c1c2c(nc3ccccc13)CCCC2	8	0.59	-2	-7	-31	2
CC(C)N(C(=S)Nc1cc(S(=O)(=O)N2CCOCC2)ccc1Cl)c1ccccc1	3	0.12	.	-11	40*	.
CC(=O)n1cc(C(C[N+](=O)[O-])SCCN)c2ccccc21 (stereo not drawn)	3	-1.9	.	73*	-19	.
Cc1c([N+](=O)[O-])c(C(=O)N2CCCC2)nn1C	69*	0.56	20	-51	1	-22
Nc1c(Nc2ccccc2)c2ccccc2oc1=O	11	-0.33	12	48*	-26	-9
COc1ccc(C/C(C)=N/NC(=S)Nc2ccc(C)c(C)c2)cc1	20*	-0.54	.	-27	-5	.
CN1C(C)(C)CC(=NOC(=O)c2ccccc2)CC1(C)C	5	0.38	-8	-11	-1	8
CC(=O)Oc1ccc2oc(C)c(C(=O)N3CCOCC3)c2c1	39*	0.69	12	-21	4	-10
Cc1nc(CCNC(=O)Cc2ccc(Cl)cc2)cs1	39*	1.7	7	-3	-8	-8
CC(=O)Nc1ccc(/C=N/OCC(=O)Nc2ccc(C)cc2)cc1	38*	0.09	.	-38	7	.
CC(NS(=O)(=O)c1ccc(Br)cc1)C(c1cccs1)N1CCN(C)CC1 (stereo not drawn)	27*	1.2	.	-44	-12	.
COc1cccc(OC)c1OCCCOc1ccc(C)cc1Br	13	0.23	.	-34	-4	.
CCOc1ccc(N=Nc2cc(C(C)C)ccc2O)cc1	26*	-1.2	.	-48	-4	.
CCSc1ccccc1C(=O)n1nnc2ccccc21	4	0.59	-21	-50	60*	21
SMILES	Measles CPE	SDO1 yeast rescue	sEH activator	Yeast growth inh	Yeast life ext	sEH inhibitor
CCOc1cc(/C=N\Nc2nc(Nc3ccccc3)nc(N3CCOCC3)n2)ccc1OC(=O)c1ccco1	24	0.14	.	-8	-5	.
Cc1cccc(NC(=O)C2C3C=CC(C4CC34)C2C(=O)O)c1 (stereo not drawn)	49*	0.54	-3	-17	.	2
CCn1c(CCNC(=O)c2ccc(Cl)c(Cl)c2)nnc1SCCOc1ccc(OC)cc1	3	-1.1	3	-40	-3	0
COc1ccc(CNC(=S)Nc2cccc(C)c2)cc1	40*	0.25	7	-5	-17	-9
COc1ccc(C(=O)C(CN2CCOCC2)c2ccccc2)cc1 (stereo not drawn)	9	-1.5	-14	-53	61*	11
C=C(C)COc1ccc2c(CC)cc(=O)oc2c1C	16	-1.2	.	-3	1	.
Oc1ccc(-c2csc(NCc3ccco3)n2)cc1	9	0.19	.	-16	-28	.
COC(=O)Cn1cnc2c1c(=O)n(C)c(=O)n2C	8	1.7	4	3	.	-2
CC(C)NC(=O)NC(=O)COc1ccc(Br)cc1Br	4	-0.75	.	4	-8	.
COCCOCCOCCC(=O)NC1CC2CCC1(C)C2(C)C (stereo not drawn)	51*	-0.02	13	-27	-8	-11
Cc1cc(NC(=O)c2sccc2C)n(-c2cccc(Cl)c2)n1	4	-0.54	-3	-43	1	3
COc1ccc(N2CCC(CNC(=O)Nc3cccc(OC)c3)C2)cc1 (stereo not drawn)	34	-1.1	-86	-35	-10	86*
O=C(Nc1ccc(Cl)c(S(=O)(=O)N2CCOCC2)c1)c1ccccc1-c1ccc(C(F)(F)F)cc1	3	0.55	.	-21	6	.
CC(C)CNC(=O)c1ccccc1NC(=O)c1ccc(CN2CCOCC2)cc1	11	1.2	3	-19	3	1
COC(=O)CC1Oc2ccccc2N(Cc2ccccc2)C1=O (stereo not drawn)	5	1.1	.	-20	-14	.
Cc1nnc(SCC(=O)c2ccccc2)n1Cc1ccccc1	7	0.28	.	-19	-4	.
COc1cc(/C=N/OCC(=O)NC2CCCCC2)ccc1OCc1ccccc1	86*	-1.7	.	-16	0	.
Cc1ccccc1N1CCN(C(=O)c2ccccc2NC(=O)C2CC=CCC2C(=O)O)CC1 (stereo not drawn)	1	-0.11	6	-71	27	-6
CCOCC(=O)Nc1nc2ccc(S(C)(=O)=O)cc2s1	10	2.3	-10	-20	-20	9
COc1ccc(Cl)cc1N=Cc1c(O)cc(C)oc1=O	.	.	8	.	.	-6
Cc1ccc(C(=O)c2ccccc2C(=O)O)c(O)c1	10	0.33	.	2	-6	.
CSc1nnc(-c2ccc(Cl)cc2Cl)o1	89*	-0.68	-7	-28	-27	9
FC(F)(F)c1cccc(NCc2cn3cccnc3n2)c1	55*	1.2	5	-38	-21	-4
COCCN(CCOC)S(=O)(=O)c1ccc(C(=O)Nc2sc3c(c2C(N)=O)CCCCC3)cc1	10	-0.38	.	-34	40*	.
CC1Nc2nc(NC(=O)C(C)(C)C)[nH]c(=O)c2N(C)C1C (stereo not drawn)	73*	0.53	.	2	5	.
COc1cccc(C(=O)Nc2nnc(-c3cccs3)s2)c1	10	-0.1	-7	-27	-3	9
CCCC(=O)Nc1nc2ccc(OC)cc2s1	8	-0.81	.	-29	-8	.
CCOc1ccccc1NC(=O)c1cc(CC(C)C)oc1C	4	-0.35	-2	-50	-20	0
